Assay results taken from ChEMBL document CHEMBL3044709, “Antimicrobial furostanol saponins from the seeds of Capsicum annuum L. var. acuminatum” (2002).
Values after ≈ are worked out from the molar mass of the structure shown.

What was measured:
Assay type in all cases: functional
Bacillus subtilis = assay: Antimicrobial activity against Bacillus subtilis DSM 345 after 48 hr by agar dilution method; conditions: DSM 345, 48 h
Method in brief: (§1)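 Agar dilution on standard plate count agar: 0.5 mL of a 2-fold serial dilution of sample mixed into 9.5 mL medium, poured into Petri dishes, organism streaked on the surface. Incubated at 28 °C (36 and 48 h). MIC is the lowest tested concentration with no visible growth.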

Staphylococcus aureus = assay: Antimicrobial activity against Staphylococcus aureus subsp. aureus DSM 346 after 48 hr by agar dilution method; conditions: DSM 346, 48 h; method in brief: as §1
Saccharomyces cerevisiae [1] = assay: Antimicrobial activity against Saccharomyces cerevisiae Diproval 7070 after 48 hr by agar dilution method; conditions: Diproval 7070, 48 h
Method in brief: (§2)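 Yeast peptone dextrose agar plates, each holding a 2-fold serial dilution of sample (0.5 mL into 9.5 mL medium). Yeast streaked onto the plates and incubated at 28 °C, read at 36 and 48 h. MIC is the lowest concentration tested showing no growth.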

Hanseniaspora vineae = assay: Antimicrobial activity against Hanseniaspora vineae CBS 2171 after 48 hr by agar dilution method; conditions: CBS 2171, 48 h; method in brief: as §2
[2] = test system: Staphylococcus epidermidis; assay: Antimicrobial activity against Staphylococcus epidermidis DSM 1798 after 48 hr by agar dilution method; conditions: DSM 1798, 48 h; method in brief: as §1
Hanseniaspora uvarum [3] = assay: Antimicrobial activity against Hanseniaspora uvarum AP23 after 48 hr by agar dilution method; conditions: Distaam AP23, 48 h; method in brief: as §2
Bacillus licheniformis = assay: Antimicrobial activity against Bacillus licheniformis DSM 13=ATCC 14580 after 48 hr by agar dilution method; conditions: DSM 13 = ATCC 14580, 48 h; method in brief: as §1
Micrococcus luteus = assay: Antimicrobial activity against Micrococcus luteus DSM 348 after 48 hr by agar dilution method; conditions: DSM 348, 48 h; method in brief: as §1
Stutzerimonas stutzeri = assay: Antimicrobial activity against Pseudomonas stutzeri ATCC 962 after 48 hr by agar dilution method; conditions: ATCC 962, 48 h; method in brief: as §1
Trichoderma viride = assay: Antimicrobial activity against Hypocrea rufa ATCC 28020 after 48 hr by agar dilution method; conditions: ATCC 28020, 48 h
Method in brief: (§3)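 Fungi tested by agar dilution in malt agar. Serial 2-fold sample dilutions (0.5 mL) were mixed with 9.5 mL medium and plated, then streaked with the organism. Incubation at 28 °C for 36 and 48 h. MIC is the lowest tested concentration without growth.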

Saccharomyces cerevisiae [4] = assay: Antimicrobial activity against Saccharomyces cerevisiae Diproval 404 after 48 hr by agar dilution method; conditions: Diproval 404, 48 h; method in brief: as §2
Penicillium expansum = assay: Antimicrobial activity against Penicillium expansum ATCC 7861 after 48 hr by agar dilution method; conditions: ATCC 7861, 48 h; method in brief: as §3
Rhizopus arrhizus = assay: Antimicrobial activity against Rhizopus oryzae ATCC 56536 after 48 hr by agar dilution method; conditions: ATCC 56536, 48 h; method in brief: as §3
Saccharomyces cerevisiae [5] = assay: Antimicrobial activity against Saccharomyces cerevisiae Diproval 9109 after 48 hr by agar dilution method; conditions: Diproval 9109, 48 h; method in brief: as §2
Hanseniaspora osmophila = assay: Antimicrobial activity against Hanseniaspora osmophila CBS 313 after 48 hr by agar dilution method; conditions: CBS 313, 48 h; method in brief: as §2
[6] = test system: Hanseniaspora guilliermondii; assay: Antimicrobial activity against Hanseniaspora guilliermondii CBS 465 after 48 hr by agar dilution method; conditions: CBS 465, 48 h; method in brief: as §2
Aspergillus flavus = assay: Antimicrobial activity against Aspergillus flavus ATCC 11655 after 48 hr by agar dilution method; conditions: ATCC 11655, 48 h; method in brief: as §3
Bacillus cereus = assay: Antimicrobial activity against Bacillus cereus DSM 345 after 48 hr by agar dilution method; conditions: DSM 345, 48 h; method in brief: as §1
Escherichia coli [7] = assay: Antimicrobial activity against Escherichia coli ATCC 35346 after 48 hr by agar dilution method; conditions: ATCC 35346, 48 h; method in brief: as §1
Lacticaseibacillus casei = assay: Antimicrobial activity against Lactobacillus casei DSM 20011 after 48 hr by agar dilution method; conditions: DSM 20011, 48 h; method in brief: as §1
Enterococcus faecalis = assay: Antimicrobial activity against Enterococcus faecalis DSM 2570 after 48 hr by agar dilution method; conditions: DSM 2570, 48 h; method in brief: as §1
Saccharomyces cerevisiae [8] = assay: Antimicrobial activity against Saccharomyces cerevisiae Diproval 6073 after 48 hr by agar dilution method; conditions: Diproval 6073, 48 h; method in brief: as §2
Aspergillus fumigatus = assay: Antimicrobial activity against Aspergillus fumigatus ATCC 1028 after 48 hr by agar dilution method; conditions: ATCC 1028, 48 h; method in brief: as §3
Aspergillus niger = assay: Antimicrobial activity against Aspergillus niger ATCC 1040 after 48 hr by agar dilution method; conditions: ATCC 1040, 48 h; method in brief: as §3
[9] = test system: Schizosaccharomyces pombe; assay: Antimicrobial activity against Schizosaccharomyces pombe Diproval 106 after 48 hr by agar dilution method; conditions: Diproval 106, 48 h; method in brief: as §2
Saccharomyces cerevisiae [10] = assay: Antimicrobial activity against Saccharomyces cerevisiae Diproval 2439 after 48 hr by agar dilution method; conditions: Diproval 2439, 48 h; method in brief: as §2
Escherichia coli [11] = assay: Antimicrobial activity against Escherichia coli DSM 682 after 48 hr by agar dilution method; conditions: DSM 682, 48 h; method in brief: as §1
Saccharomycodes ludwigii = assay: Antimicrobial activity against Saccharomycodes ludwigii Diproval 120 after 48 hr by agar dilution method; conditions: Diproval 120, 48 h; method in brief: as §2
Candida albicans = assay: Antimicrobial activity against Candida albicans CBS 562 after 48 hr by agar dilution method; conditions: CBS 562, 48 h; method in brief: as §2
Setophoma terrestris = assay: Antimicrobial activity against Setophoma terrestris ATCC 11321 after 48 hr by agar dilution method; conditions: ATCC 11321, 48 h; method in brief: as §3
[12] = test system: Limosilactobacillus fermentum; assay: Antimicrobial activity against Lactobacillus fermentum DSM 20052 after 48 hr by agar dilution method; conditions: DSM 20052, 48 h; method in brief: as §1
[13] = test system: Lactiplantibacillus plantarum; assay: Antimicrobial activity against Lactobacillus plantarum DSM 20174 after 48 hr by agar dilution method; conditions: DSM 20174, 48 h; method in brief: as §1
Saccharomyces cerevisiae [14] = assay: Antimicrobial activity against Saccharomyces cerevisiae Diproval 8167 after 48 hr by agar dilution method; conditions: Diproval 8167, 48 h; method in brief: as §2
Hanseniaspora uvarum [15] = assay: Antimicrobial activity against Hanseniaspora uvarum CBS 314 after 48 hr by agar dilution method; conditions: CBS 314, 48 h; method in brief: as §2
Pseudomonas aeruginosa = assay: Antimicrobial activity against Pseudomonas aeruginosa DSM 1117 after 48 hr by agar dilution method; conditions: DSM 1117, 48 h; method in brief: as §1
[16] = test system: Lacticaseibacillus rhamnosus; assay: Antimicrobial activity against Lactobacillus rhamnosus DSM 20021 after 48 hr by agar dilution method; conditions: DSM 20021, 48 h; method in brief: as §1

SMILES	MIC (Bacillus subtilis)	MIC (Staphylococcus aureus)	MIC (Saccharomyces cerevisiae [1])	MIC (Hanseniaspora vineae)	MIC [2]	MIC (Hanseniaspora uvarum [3])	MIC (Bacillus licheniformis)	MIC (Micrococcus luteus)	MIC (Stutzerimonas stutzeri)	MIC (Trichoderma viride)	MIC (Saccharomyces cerevisiae [4])	MIC (Penicillium expansum)	MIC (Rhizopus arrhizus)	MIC (Saccharomyces cerevisiae [5])	MIC (Hanseniaspora osmophila)	MIC [6]	MIC (Aspergillus flavus)	MIC (Bacillus cereus)	MIC (Escherichia coli [7])	MIC (Lacticaseibacillus casei)	also measured
C=C(CCC1(OC)O[C@H]2C[C@H]3[C@@H]4CC[C@H]5C[C@@H](O[C@@H]6O[C@H](CO)[C@H](O[C@@H]7O[C@H](CO)[C@@H](O)[C@H](O[C@@H]8O[C@H](CO)[C@@H](O)[C@H](O)[C@H]8O)[C@H]7O[C@@H]7O[C@H](CO)[C@@H](O)[C@H](O[C@@H]8O[C@H](CO)[C@@H](O)[C@H](O)[C@H]8O)[C@H]7O)[C@H](O)[C@H]6O)[C@H](O)C[C@]5(C)[C@H]4CC[C@]3(C)[C@H]2[C@@H]1C)CO[C@@H]1O[C@H](CO)[C@@H](O)[C@H](O)[C@H]1O (some centres not stated) [Capsicoside E]	> 1000 µg/mL	> 1000 µg/mL	50 µg/mL (≈ 34.8 µM)	50 µg/mL (≈ 34.8 µM)	> 1000 µg/mL	25 µg/mL (≈ 17.4 µM)	> 1000 µg/mL	> 1000 µg/mL	> 1000 µg/mL	500 µg/mL (≈ 348 µM)	50 µg/mL (≈ 34.8 µM)	1000 µg/mL (≈ 697 µM)	125 µg/mL (≈ 87.1 µM)	50 µg/mL (≈ 34.8 µM)	100 µg/mL (≈ 69.7 µM)	50 µg/mL (≈ 34.8 µM)	> 1000 µg/mL	1000 µg/mL (≈ 697 µM)	1000 µg/mL (≈ 697 µM)	1000 µg/mL (≈ 697 µM)	MIC (Enterococcus faecalis): > 1000 µg/mL; MIC (Saccharomyces cerevisiae [8]): 50 µg/mL (≈ 34.8 µM); MIC (Aspergillus fumigatus): > 1000 µg/mL; MIC (Aspergillus niger): > 1000 µg/mL; MIC [9]: 100 µg/mL (≈ 69.7 µM); MIC (Saccharomyces cerevisiae [10]): 50 µg/mL (≈ 34.8 µM); MIC (Escherichia coli [11]): 1000 µg/mL (≈ 697 µM); MIC (Saccharomycodes ludwigii): 50 µg/mL (≈ 34.8 µM); MIC (Candida albicans): 25 µg/mL (≈ 17.4 µM); MIC (Setophoma terrestris): 125 µg/mL (≈ 87.1 µM); MIC [12]: 1000 µg/mL (≈ 697 µM); MIC [13]: 1000 µg/mL (≈ 697 µM); MIC (Saccharomyces cerevisiae [14]): 50 µg/mL (≈ 34.8 µM); MIC (Hanseniaspora uvarum [15]): 25 µg/mL (≈ 17.4 µM); MIC (Pseudomonas aeruginosa): > 1000 µg/mL; MIC [16]: 1000 µg/mL (≈ 697 µM)
COC1(CC[C@@H](C)CO[C@@H]2O[C@H](CO)[C@@H](O)[C@H](O)[C@H]2O)O[C@H]2C[C@H]3[C@@H]4CC[C@H]5C[C@@H](O[C@@H]6O[C@H](CO)[C@H](O[C@@H]7O[C@H](CO)[C@@H](O)[C@H](O[C@@H]8O[C@H](CO)[C@@H](O)[C@H](O)[C@H]8O)[C@H]7O[C@@H]7O[C@H](CO)[C@@H](O)[C@H](O[C@@H]8O[C@H](CO)[C@@H](O)[C@H](O)[C@H]8O)[C@H]7O)[C@H](O)[C@H]6O)[C@H](O)C[C@]5(C)[C@H]4CC[C@]3(C)[C@H]2[C@@H]1C (some centres not stated) [O-METHYLCAPSICOSIDE A]	> 1000 µg/mL	> 1000 µg/mL	50 µg/mL (≈ 34.8 µM)	25 µg/mL (≈ 17.4 µM)	> 1000 µg/mL	50 µg/mL (≈ 34.8 µM)	> 1000 µg/mL	> 1000 µg/mL	> 1000 µg/mL	250 µg/mL (≈ 174 µM)	50 µg/mL (≈ 34.8 µM)	1000 µg/mL (≈ 696 µM)	125 µg/mL (≈ 87 µM)	50 µg/mL (≈ 34.8 µM)	50 µg/mL (≈ 34.8 µM)	25 µg/mL (≈ 17.4 µM)	> 1000 µg/mL	1000 µg/mL (≈ 696 µM)	1000 µg/mL (≈ 696 µM)	1000 µg/mL (≈ 696 µM)	MIC (Enterococcus faecalis): > 1000 µg/mL; MIC (Saccharomyces cerevisiae [8]): 50 µg/mL (≈ 34.8 µM); MIC (Aspergillus fumigatus): > 1000 µg/mL; MIC (Aspergillus niger): > 1000 µg/mL; MIC [9]: 50 µg/mL (≈ 34.8 µM); MIC (Saccharomyces cerevisiae [10]): 50 µg/mL (≈ 34.8 µM); MIC (Escherichia coli [11]): 1000 µg/mL (≈ 696 µM); MIC (Saccharomycodes ludwigii): 50 µg/mL (≈ 34.8 µM); MIC (Candida albicans): 50 µg/mL (≈ 34.8 µM); MIC (Setophoma terrestris): 125 µg/mL (≈ 87 µM); MIC [12]: 1000 µg/mL (≈ 696 µM); MIC [13]: 1000 µg/mL (≈ 696 µM); MIC (Saccharomyces cerevisiae [14]): 50 µg/mL (≈ 34.8 µM); MIC (Hanseniaspora uvarum [15]): 25 µg/mL (≈ 17.4 µM); MIC (Pseudomonas aeruginosa): > 1000 µg/mL; MIC [16]: 1000 µg/mL (≈ 696 µM)
